# Assay outcomes (PubChem)
# MrgX1 allo act – positive allosteric modulators of MrgX1, primary screen, HEK293 cells, Fluo-4 calcium flux | FDSS; stronger effect = higher value | Mas-related G-protein coupled receptor member X1 (Homo sapiens), Q96LB2 | B-score at 10 µM | 310,000 tested, 0.63% active;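 active means plate-corrected calcium response at least 3 library SD above typical, normal starting fluorescence, not activating the receptor alone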;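 further: compound read alongside a low EC10 to EC30 dose of BAM8-22 agonist; peak minus trough fluorescence over baseline measured at the second addition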
# Target sequence (Q96LB2 whole entry, looked up): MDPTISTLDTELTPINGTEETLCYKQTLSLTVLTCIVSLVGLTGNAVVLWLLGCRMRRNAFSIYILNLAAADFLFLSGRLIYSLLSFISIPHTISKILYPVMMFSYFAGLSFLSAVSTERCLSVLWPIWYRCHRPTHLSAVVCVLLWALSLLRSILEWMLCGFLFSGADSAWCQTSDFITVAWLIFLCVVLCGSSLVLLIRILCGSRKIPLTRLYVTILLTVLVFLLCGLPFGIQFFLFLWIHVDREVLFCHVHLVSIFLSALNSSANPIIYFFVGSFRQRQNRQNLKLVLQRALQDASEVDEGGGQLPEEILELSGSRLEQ
# MrgX1 agonist – agonists of human MrgX1 receptor, primary screen, HEK293 cells, Fluo-4 calcium flux; Mas-related G-protein coupled receptor member X1 (Homo sapiens), Q96LB2; Fluo-4 calcium fluorescence, agonist mode; stronger effect = higher value; B-score at 10 µM; 310,000 tested, 0.44% active;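 active means calcium response B-score plate-corrected fluorescence ratio at least 3 library SD, with starting fluorescence B-score inside 5 SD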
#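 Material: HEK293 cells stably expressing human MrgX1 receptor | Quantity: 15,000 cells per well | Times: Cells plated overnight, dye loaded 0.5 h 37 °C, 0.5 h room temperature | Measured by: Kinetic Fluo-4 NW fluorescence of intracellular calcium | Control set: Positive and negative controls per plate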
# RGS4 inh – RGS4 inhibitors, primary screen, cell-based, HEK293 M3R inducible RGS4, calcium flux | Regulator of G-protein signaling 4 (Homo sapiens), P49798 | Fluo-4 calcium flux; stronger effect = higher value; triggered by carbachol at its EC20 | B-score at 10 µM | 310,000 tested, 0.45% active;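 active means B-score, a plate-corrected calcium signal, over three deviations above library mean, with baseline fluorescence within five deviations of library mean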;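 further: RGS4 expression induced by doxycycline in cells with stable M3 receptor; B-score is computed from the integrated fluorescence ratio over baseline after carbachol; higher B-score means a larger calcium signal and so more RGS4 inhibition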
# MrgX1 antag – antagonists of human MrgX1 receptor, primary screen, HEK293 cells, Fluo-4 calcium flux; Mas-related G-protein coupled receptor member X1 (Homo sapiens), Q96LB2; BAM8-22 antagonism; stronger effect = lower value; B-score at 10 µM; 310,000 tested, 1.3% active; AID 588676, 2011;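 active means calcium-response B-score plate-corrected more than 3 library SD below zero, starting fluorescence within 5 deviations, no agonist response on first addition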;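 further: peak minus trough fluorescence over baseline after final BAM8-22 challenge near maximal dose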
# RGS4 act – RGS4 potentiators or activators, primary screen, cell-based, HEK293 M3R inducible RGS4, calcium flux. 310,000 tested, 0.92% active. carbachol calcium flux Fluo4; stronger effect = lower value. B-score at 10 µM. AID 463111, 2010;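 active means B-score of the integrated calcium signal more than 4 SD below the library mean, with starting fluorescence not abnormally high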;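 further: negative B-score means reduced calcium response which marks RGS4 activation or potentiation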
#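 Test system: HEK293 cells with stable M3R and inducible RGS4; also added: carbachol at ECmax as muscarinic agonist stimulus; schedule: dye loading 30 min 37 °C, buffer rest 30 min RT; technique: kinetic calcium fluorescence imaging with Fluo4-AM dye, 2 µM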
# MrgX1 ant reconf – MrgX1 receptor antagonists, duplicate retest, confirmation, HEK293 cells, Fluo-4 calcium flux. shares compounds with MrgX1 antag. remaining BAM8-22 calcium response % of control (stronger effect = lower value), % at 10 µM. 2,300 tested, 19% active. AID 602420, 2012. BAM8-22 calcium flux; stronger effect = lower value;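 active means remaining agonist calcium response no higher than 100% minus 3 SD of agonist-only control wells, with starting fluorescence near control levels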;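 further: agonist BAM8-22 given at a near maximal EC90 to ECmax level; peak minus minimum fluorescence divided by baseline after agonist addition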
# HEK293 Ca flux – nonspecific calcium signal in parental HEK293, confirmation, counter-screen for MrgX1 antagonist project, parental HEK293 cells, Fluo-4 calcium flux; fluorescence ratio F(max-min)/F0 at 10 µM; AID 624111, 2012; Fluo-4 calcium fluorescence, FDSS; 4,000 tested, 2% active; shares compounds with MrgX1 antag;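 active means duplicate-averaged calcium fluorescence ratio at least three times the standard deviation of buffer wells, a nonspecific response in parental cells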
# HEK293 Ca counter – calcium response in parental HEK293 cells, primary screen, counter-screen for MrgX1 allosteric activator project, cell-based, Fluo-4 calcium flux, duplicate. shares compounds with MrgX1 antag. Fluo-4 fluorescence ratio; stronger effect = higher value. fluorescence ratio F(max-min)/F0 at 10 µM. 4,000 tested, 0.4% active;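 active means calcium fluorescence ratio, averaged over duplicates, at least 3 SD of the buffer-well ratio, meaning a nonspecific response in receptor-free cells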;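 further: untransfected parental HEK293 lacking MrgX1 used as counterscreen for MrgX1 allosteric activators; fluorescence change taken during the second addition on a kinetic imager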
# HEK293 Ca cntr2 – calcium response in parental HEK293 cells, primary screen, counter-screen for MrgX1 agonist project, cell-based, Fluo-4 calcium flux, duplicate, agonist mode; Fluo-4 calcium fluorescence (FDSS); stronger effect = higher value; AID 624115, 2012; 4,000 tested, 8.7% active; shares compounds with MrgX1 antag; fluorescence ratio F(max-min)/F0 at 10 µM;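 active means calcium fluorescence ratio at least three times the spread of buffer wells, meaning a non-specific response in parental cells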
# Numbers stand for hits; - = inactive; . = no result given. Compounds with a hit are over-represented: about 3.5% of the library has one in this group of screens.
SMILES,MrgX1 allo act,MrgX1 agonist,RGS4 inh,MrgX1 antag,RGS4 act,MrgX1 ant reconf,HEK293 Ca flux,HEK293 Ca counter,HEK293 Ca cntr2
CCS(=O)(=O)NC(C)c1nnc2n1-c1ccc(Br)cc1C(c1ccccc1Cl)=NC2 (configuration not stated),-,-,-,-,-,.,.,.,.
COc1ccc(-n2nc(C(=O)NCC(=O)N3CCC4(CC3)OCCO4)c3ccccc3c2=O)c(OC)c1,-,-,-,-,-,.,.,.,.
CCc1ccc(-n2c(O)c(/C=N/N3CCCCC3c3cccnc3)c(=O)[nH]c2=O)cc1 (configuration not stated),-,-,-,-10.7,-,-,-,-,-
Cn1c(=O)cc(OCCCC(=O)N2CCC3(CC2)OCCO3)c2ccccc21,-,-,-,-9.78,-,-,-,-,-
COCc1cc(OC(=O)N(C)C)nc(-c2ccccc2)n1,-,-,-,-,-,.,.,.,.
Cn1cccc1/C=C1\C(=O)NC(=O)N(Cc2ccccc2)C1=O,-,-,-,-,-,.,.,.,.
Cc1[nH]c2ccccc2c1C(=O)C(=O)N1CC2CC(C1)c1cccc(=O)n1C2 (configuration not stated),-,-,-,-,-,.,.,.,.
ClCCN1CCN(c2ccnc3cc(Cl)ccc23)CC1,-,-,-,-16.7,-,12.2%,-,-,-
c1ccc(C2NCCc3[nH]cnc32)cc1 (configuration not stated),-,-,-,-,-,.,.,.,.
